Test results taken from the RNAGym collection of RNA variant scans (doi:10.1126/science.aae0568).
Fewer inactive variants are shown than the library holds.

B1: tRNA (parent)
chain: GUUCCGUUGGCGUAAUGGUAACGCGUCUCCCUCCUAAGGAGAAGACUGCGGGUUCGAGUCCCGUACGGAACG

Variants of: B1
Test: yeast fitness relative to wild type (ratio to wild type); higher = fitter; tRNA-Arg(CCU), competitive growth, 37 C, YPD
Outline: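 Variants of the tRNA-Arg(CCU) gene were chemically synthesised with a 3% per-site mutation rate across 69 sites and placed at the native genomic locus in Saccharomyces cerevisiae. Six parallel replicates of the pooled strains were competed in YPD at 37°C for 24 hours, and gene amplicons from the start and end populations were read by 100-nucleotide paired-end sequencing. Darwinian fitness relative to wild type was derived from changes in genotype frequencies. Genotypes required ≥ 100 starting reads, and estimates < 0.5 were set to 0.5.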

| Variant | yeast fitness |
| --- | --- |
| GUUCCGUUGGCGUCAUGGGAACGCGUCUCCCACCUAAGGAGAAGACUGCGGGUUCGAGUCCCGUACGGAACG [A14C U19G U32A] | ≤ 0.5 |
| GUUCCGUUGGCGUCAUGGUAACGCGUCUCCCUCCUAAGCAGAAGACUGCGGGUUCGAGUCCCGUACGGAACG [A14C G39C] | 0.575 |
| GUUCCGUUGGCGUCAAGGUAACGCGUGUCCCUCCUAAGGAGAAGACUGCGGGUUUGAGUCCCGUACGGAACG [A14C U16A C27G C55U] | 0.539 |
| GUUCCGUUGGCGUCAUGGUAACGCGUCUCCCUCCCAAGGAGAAGACUGCGGGUUCGAGUCCCGUGCGGAACG [A14C U35C A65G] | 0.525 |
| GUUCCGUUGGCGUCAUGGUAACGCCUGUCCCUCUAAAAGAGAAGACUGCGGGUUCGAGACCCGUACGGAACG [A14C G25C C27G C34U U35A G38A U59A] | ≤ 0.5 |
| GUUCCGUUGGCGUCAUGGUAACGCGUCUCCCUCCCAAGGAGAAGACUGCGGGUUCGUGUCCCGUACGGAACG [A14C U35C A57U] | ≤ 0.5 |
| GUUCCGUUGGCGUCAUGGCAACGCGUCUCCCUCCUAAGGAGAAGACUGCGGGUUCGAGUCCCGUAUGGAACG [A14C U19C C66U] | 0.722 |
| GUUCCGUUGGCGUCAUGGCAACGCGUCUCCCUCUUAAGGAGAAGACUGCGGGUUCGAGUCCCGUACGGAACG [A14C U19C C34U] | ≤ 0.5 |
| GUUCCGUUGGCGUCAUGGAAACGCGUCUCCCUCCUAAGCAGAAGACUGCGGGUUCGAGUCCCGUACGGAACG [A14C U19A G39C] | ≤ 0.5 |
| GUUCCGUUGGCGUCAUGGUAACGCGUCUCCCUCCUAAGGAGAAGACUGCGGGUUCGACUCCCGUACGCAACG [A14C G58C G68C] | ≤ 0.5 |
| GUUCCGUUGGCGUCAUGGUAACGCGUCUCCCUCCUAAGGAGAAGACUGCGGGUUCAAGUCCCGUACGGCACG [A14C G56A A69C] | 0.578 |
| GUUCCGUUGGCGUCAUGGUAACGCGUCUCCCGCCUAAGCAGAAGACUGCGGGUUCGAGUCCCGUACGGAACG [A14C U32G G39C] | ≤ 0.5 |
| GUUCCGUUGGCGUCAUGGUAACGCCUCUCCCUCCUAAGGAGAAGACUACAGGUUCGAGUCCCGUACGGAACG [A14C G25C G48A G50A] | ≤ 0.5 |
| GUUCCGUUGGCGUCAUGGUAACGCGUCUCCCUCCUAAGGAGAAGACUGCGGGUUCGACUCCCGUACAGAACG [A14C G58C G67A] | ≤ 0.5 |
| GUUCCGUUGGCGUCAUGGUAACGCCUCUCCCUCCUAAGGAGAAGGCUACGGGUUCGAGUCCCGUACGGAACG [A14C G25C A45G G48A] | 0.534 |
| GUUCCGUUGGCGUCAUGGUAACGCGUCACCCUCCUAAGGAGUAGACUGCGGGUUCGAGUCCCGUACGGAACG [A14C U28A A42U] | ≤ 0.5 |
| GUUCCGUUGGCGUCAUGGUAACGCGUCGCCCUCCUAAGGAGAAGACUGCGGGUUGGAGUCCCGUACGCAACG [A14C U28G C55G G68C] | ≤ 0.5 |
| GUUCCGUUGGCGUCAAGGUAACGUGUCUCCCUCCUAAGGAGAAGACUGCGGGCUCGAGUGCCGUACGGAACG [A14C U16A C24U U53C C60G] | ≤ 0.5 |
| GUUCCGUUGGCGUCACGGUAACGCGUCUCCCUCCUAAGGAGAAGACUGCGGGUUUGAGUCCCGUACGGAGCG [A14C U16C C55U A70G] | ≤ 0.5 |

| Variant | yeast fitness |
| --- | --- |
| GUUCCGUUGGCGUCAUGGUAACGCGUCUCCCUCCUAAGGAGAAAACUGCGGGUUCGAGUCCCGUAUGGAACG [A14C G44A C66U] | ≤ 0.5 |
| GUUCCGUUGGCGUCAUGGUAACGCGUCACCCUCCUAAGGAGAAAACUGCGGGUUAGAGUCCCGUACGGAACG [A14C U28A G44A C55A] | ≤ 0.5 |
| GUUCCGUUGGCGUCACGGUAACGCGUCUCCCUCCUAGGGUGAAGACUGCGCGUUCGAGUCCCGUACGGCACG [A14C U16C A37G A40U G51C A69C] | ≤ 0.5 |
| GUUCCGUUGGCGUCAUGGGAACGCGUCUCCGUUCUAAGGAGGAGACUGCGGGUUCGAGUCCCGCGCGGAACG [A14C U19G C31G C33U A42G U64C A65G] | ≤ 0.5 |
| GUUCCGUUGGCGUCAUGGUAACGCCUGUCCCUCUAAAAGAGAAGACUGCGGGUUCGAGUCCCGUACGGAGCG [A14C G25C C27G C34U U35A G38A A70G] | ≤ 0.5 |
| GUUCCGUUGGCGUCAUGGUAACGCGACUUCCUCCUAAGGAGAAGACUGUGGGUUCGAGUCCCGUACGGAACG [A14C U26A C29U C49U] | ≤ 0.5 |
| GUUCCGUUGGCGUCAUGGUAACGCGGCUACCUCCUAAGGAGCAGACUGCGGGUUCGAGUCCCGUACGGAACG [A14C U26G C29A A42C] | ≤ 0.5 |
| GUUCCGUUGGCGUCAUGGUAACGCGUCACCCUCCUAAGGAGAAGACUGCGGGUACGAGUCGCGUACGGCACG [A14C U28A U54A C61G A69C] | ≤ 0.5 |
| GUUCCGUUGGCGUCAUGGCAACGCGUCUCCCUCCUAAGGAGACCACUACGGGUUCGAGACCCGCAUGGAACG [A14C U19C A43C G44C G48A U59A U64C C66U] | ≤ 0.5 |
| GUUCCGUUGGCGUCAUGGUAACGCGUCUCCCUCCUAAGGAGAAGACUGCUGGUUCGAGUCCCGUACGGAACG [A14C G50U] | 0.708 |
| GUUCCGUUGGCGUCAUGGUAACGCGUCUCCCUCCUAAGGAGAAGACUGCAGGUUCGAGUCCCGUACGGAACG [A14C G50A] | 0.612 |
| GUUCCGUUGGCGUCAUGGCAACGCGUAUCCCUCCUAAGGACUAGACUGCGGGUUCGAGUCCCGUAUGGAACG [A14C U19C C27A G41C A42U C66U] | 0.582 |
| GUUCCGUUGGCGUCAAGGUAACGCGUCUCCCUCCUAAGGACAAGACUGCGGGUUCGAGUCCCCUUCGGAACG [A14C U16A G41C G63C A65U] | 0.586 |
| GUUCCGUUGGCGUCAUGGUAACGCGUCUCCCUCCUAAGGAGAAGACUGCGGGUUCGAGUCCCGUACUGAACG [A14C G67U] | 0.678 |
| GUUCCGUUGGCGUCAUGGUAACGCGACUCCCUCUUAAGGAGAAGACUGCGGGUUGGAGUCCCGUACGAAACG [A14C U26A C34U C55G G68A] | ≤ 0.5 |
| GUUCCGUUGGCGUCAUGGUAACGCGUCUCCCGCGUAAGGAGAUGACUGCGGGUUCGACUCCCGUACUGAACG [A14C U32G C34G A43U G58C G67U] | ≤ 0.5 |
| GUUCCGUUGGCGUCAUGGUAACGCGUCUCCCGCCUAAGGAGAAGACUGCGGGUUCGAGUCCCGUACGGAACG [A14C U32G] | 0.752 |
| GUUCCGUUGGCGUCAUGGUAACGCGCCUUCCUCCUAAGGAGAGGACUGCGGGUUCGAGUCCCGUACGGAACG [A14C U26C C29U A43G] | 0.59 |
